Experimental data reported in ChEMBL document CHEMBL4725371, “A Novel Redox Modulator Induces a GPX4-Mediated Cell Death That Is Dependent on Iron and Reactive Oxygen Species” (J Med Chem, 2020).
Active and inactive are the calls of the source. The rule behind the calls is not given here.

Assays:
[1] = Drug level in mouse plasma treated with QD394 at 500 uM measured after 0.5 hrs by LC-MS/MS analysis
[2] = system: PANC-1; experiment: Cytotoxicity against human PANC-1 cells measured after 72 hrs by MTT assay; format: functional, cell-based; conditions: PANC-1, 72 h
Summary of the method: (§1)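 Cells were kept in RPMI 1640 with 10% FBS at 37 °C, 5% CO₂, under 35 passages. Cells were seeded, attached overnight and treated with compound or DMSO for 72 h. MTT was added at 0.3 mg/mL for 3 h, then dissolved in DMSO and read as absorbance at 570 nm. IC50 was fitted from the curve. Values are mean ± sd of three independent experiments.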

[3] = system: MIA PaCa-2; experiment: Cytotoxicity against human MIA PaCa-2 cells measured after 72 hrs by MTT assay; format: functional, cell-based; conditions: MIA PaCa-2, 72 h
Summary of the method: as §1

[4] = system: BXPC-3; experiment: Cytotoxicity against human BXPC-3 cells measured after 72 hrs by MTT assay; format: functional, cell-based; conditions: BXPC-3, 72 h
Summary of the method: as §1

[5] = system: MIA PaCa-2; experiment: Down regulation of PNPT1 expression in human MIA PaCa-2 cells at 3 times IC50 measured after 4 hrs by proteomics analysis; format: functional, cell-based
[6] = system: MIA PaCa-2; experiment: Down regulation of LRPPRC expression in human MIA PaCa-2 cells at 3 times IC50 measured after 4 hrs in presence of NAC by proteomics analysis; format: functional, cell-based
[7] = system: MIA PaCa-2; experiment: Down regulation of LRPPRC expression in human MIA PaCa-2 cells at 3 times IC50 measured after 4 hrs by proteomics analysis; format: functional, cell-based
[8] = system: MIA PaCa-2; experiment: Down regulation of PNPT1 expression in human MIA PaCa-2 cells at 3 times IC50 measured after 4 hrs in presence of NQO1 inhibitor dicoumarol by proteomics analysis; format: functional, cell-based
[9] = system: MIA PaCa-2; experiment: Inhibition glutathione synthesis in human MIA PaCa-2 cells at 1 to 2 uM measured after 2 to 4 hrs by GSH/GSSG-glo assay; format: functional, cell-based; conditions: dose microM 1-2, time hrs 2-4
Summary of the method: (§2)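 GSH/GSSG-Glo luminescent assay: 15,000–20,000 MIA PaCa-2 cells per well, attached overnight, treated 2 h and 4 h. Cells were lysed with total or oxidized glutathione reagent, then luciferin generation (30 min, room temperature) and detection reagents added. Luminescence was read after 15 min. Ratio was computed from net RLU as (total − GSSG)/(GSSG/2).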

[10] = system: MIA PaCa-2; experiment: Down regulation of PNPT1 expression in human MIA PaCa-2 cells at 3 times IC50 measured after 4 hrs in presence of NAC by proteomics analysis; format: functional, cell-based
[11] = system: MIA PaCa-2; experiment: Down regulation of LRPPRC expression in human MIA PaCa-2 cells at 3 times IC50 measured after 4 hrs in presence of NQO1 inhibitor dicoumarol by proteomics analysis; format: functional, cell-based
[12] = system: PANC-1; experiment: Down regulation of LRPPRC expression in human PANC-1 cells at 3 times IC50 measured after 1 to 24 hrs by proteomics analysis; format: functional, cell-based; conditions: time hrs 1-24
[13] = system: MIA PaCa-2; experiment: Inhibition of colony formation in human MIA PaCa-2 cells at 0.6 uM measured after 7 to 9 days in presence of necroptosis inhibitor necrostatin-1 by crystal violet staining based assay; format: functional, cell-based; conditions: time day 7-9
Summary of the method: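 Cells seeded overnight in 96-well plates at 300 cells/well (MIA PaCa-2) or 600 cells/well (BxPC-3), in RPMI 1640 with 10% FBS. Inhibitor added 1 h before compound, then continuous exposure for 7–9 days until control wells were 80–90% confluent. Stained with 0.05% crystal violet for 30 min, imaged after overnight drying and quantified.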

[14] = system: PANC-1; experiment: Down regulation of PNPT1 expression in human PANC-1 cells at 3 times IC50 measured after 1 to 24 hrs by proteomics analysis; format: functional, cell-based; conditions: time hrs 1-24
[15] = system: MIA PaCa-2; experiment: Induction of reactive oxygen species in human MIA PaCa-2 cells assessed as reduction in GSH to GSSG ratio at 1 to 2 uM measured after 2 to 4 hrs by GSH/GSSG-glo assay; format: functional, cell-based; conditions: dose microM 1-2, time hrs 2-4
Summary of the method: as §2

[16] = system: MIA PaCa-2; experiment: Induction of reactive oxygen species in human MIA PaCa-2 cells at 200 uM measured after 30 mins in presence of N-acetylcysteine by CM-H2DCFDA dye based fluorescence assay; format: functional, cell-based
Summary of the method: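 MIA PaCa-2 cells seeded at 1.8 × 10⁴/well, attached overnight, then loaded with 10 μM CM-H2DCFDA in HBSS for 40 min at 37 °C. Washed twice with warm DPBS; compounds added in HBSS. N-acetylcysteine used at 3 mM. Fluorescence read at Ex 483 / Em 530 nm, with the 30 min point taken. Unpaired t-test.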

[17] = system: MIA PaCa-2; experiment: Induction of ferroptosis in human MIA PaCa-2 cells assessed as increase in lipid peroxidation at 100 uM measured after 24 hrs by C11-BODIPY dye based fluorescence assay; format: functional, cell-based
Summary of the method: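 MIA PaCa-2 cells (RPMI 1640, 10% FBS, 37 °C, 5% CO2) exposed to compound for the set time, then 10 μM C11-BODIPY added for 30 min at 37 °C. After two DPBS washes, read in HBSS at 581/591 nm (reduced dye) and 488/510 nm (oxidized dye); emission ratio calculated, unpaired Student's t-test.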

Structure (SMILES)	IC50 [2]	IC50 [3]	IC50 [4]	also measured
CN1CCN(c2ccc(NC3C(=O)c4cncnc4C(=O)C3O)cc2)CC1 (stereo unspecified)				Drug uptake [1]: Active
CN1C(O)CN(c2ccc(NC3=CC(=O)c4ncncc4C3=O)cc2)CC1O (stereo unspecified)				Drug uptake [1]: Active
O=C1C(Nc2ccc3c(c2)Cc2ccccc2-3)=CC(=O)c2ncncc21	1600 nM	2200 nM	2600 nM	
O=C1C(Nc2ccc(N3CCCCC3)cc2)=CC(=O)c2ncncc21	1400 nM	2400 nM	2500 nM	
O=C1C(Nc2ccc(C3CCCCC3)cc2)=CC(=O)c2ncncc21	900 nM	1200 nM	500 nM	
O=C1C(Nc2ccc(-c3ccccn3)cc2)=CC(=O)c2ncncc21	800 nM	2000 nM	2700 nM	
O=C1C(Nc2cccc3c2Cc2ccccc2-3)=CC(=O)c2ncncc21	4700 nM	3100 nM	4500 nM	
CC(=O)c1cc2c(o1)C(=O)c1ccccc1C2=O				Activity [5]: Active; Activity [6]: Active; Activity [7]: Active; Activity [8]: inactive; inhibition [9]: Active; Activity [10]: Active; Activity [11]: inactive; Activity [12]: inactive; inhibition [13]: inactive; Activity [14]: inactive; Activity [15]: Active
O=C1C(Nc2ccc(N3CCOCC3)cc2)=CC(=O)c2ncncc21	800 nM	1500 nM	2300 nM	
CCc1ccc(-c2ccc(NC3=CC(=O)c4ncncc4C3=O)cc2)cc1	2300 nM	1500 nM	1600 nM	
CC(C)(C)OO				Activity [16]: inactive; Activity [17]: Active
